Experimental data taken from ChEMBL document CHEMBL1148178, “Dicranin, an antimicrobial and 15-lipoxygenase inhibitor from the moss Dicranum scoparium” (1993).

Experiments:
Glycine max [1] = assay: Inhibition of soybean 15-LOX at 33 ug/ml
Outline: (§1)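 15-Lipoxygenase inhibition assay run with arachidonic acid (40 μM) as the substrate, at the single test concentration given in each line.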

Glycine max [2] = assay: Inhibition of soybean 15-LOX at 0.36 uM; outline: as §1

Question: Which results are given for `Oc1ccccc1O`?
Answer: inhibition (Glycine max [1]): 33%; inhibition (Glycine max [2]): 37%
